Measurements as given in ChEMBL document CHEMBL1148495, “Racemic and chiral sulfoxides as potential prodrugs of the COX-2 inhibitors Vioxx and Arcoxia” (Bioorg Med Chem Lett, 2006).
Values after ≈ are worked out from the molar mass of the structure shown. Each block holds one molecule with its values, some of them ahead of it.

Legend:
[1] = Solubility in SGF at pH 1.8; type: physicochemical
Rattus norvegicus [2] = experiment: Inhibition of adjuvant-induced arthritis in Wistar rat at 1 mg/kg, po; type: functional
Procedure, shortened: (§1)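 Adjuvant-induced arthritis in male Wistar rats, therapeutic protocol. Compounds were given orally once daily for 7 days, starting on day 14 after arthritis induction. Paw edema was measured 24 h after the last dose and expressed as % inhibition.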

[3] = Tmax in Wistar rat at 1 mg/kg, po; type: ADME, organism-based; set-up: dose 1 mg/kg, route oral; conditions: in vivo
Procedure, shortened: (§2)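 Male Wistar rats given a single oral dose of 1 mg/kg as a suspension in 0.5% methylcellulose with 0.1% Tween 80. Plasma levels of sulfoxide prodrug and sulfone parent were followed over time. Cmax, tmax and AUC0-t are reported as means (n = 2–3) with SD.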

[4] = Solubility in PBS at pH 7.2; type: physicochemical
[5] = AUC(0-t) in Wistar rat at 1 mg/kg, po; type: ADME, organism-based; set-up: dose 1 mg/kg, route oral; conditions: plasma; procedure, shortened: as §2
Rattus norvegicus [6] = experiment: Inhibition of yeast-induced pyresis in Wistar rat at 3 mg/kg, po; type: functional
Procedure, shortened: (§3)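 Yeast-induced pyresis, an acute model run as a therapeutic protocol. Compounds were given as a single oral dose. Temperature was recorded at 1 h intervals from 1 to 5 h after dosing and expressed as % inhibition.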

[7] = Cmax in Wistar rat at 1 mg/kg, po; type: ADME, organism-based; set-up: dose 1 mg/kg, route oral; conditions: in vivo; procedure, shortened: as §2
Liver microsomes [8] = experiment: Stability in human liver microsomes; type: ADME, Microsome
Procedure, shortened: (§4)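 Compound at 5 µM was incubated with human or rat liver microsomes (1 mg/mL microsomal protein) for 30 min at 37 °C. Result is given as % metabolism.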

Liver microsomes [9] = experiment: Stability in rat liver microsomes; type: ADME, Microsome; procedure, shortened: as §4
[10] = target: T1, Prostaglandin G/H synthase 2 (Homo sapiens) (UniProt P35354); experiment: Inhibition of COX2 in human whole blood at 10 uM; type: tissue-based
T1 sequence (whole entry): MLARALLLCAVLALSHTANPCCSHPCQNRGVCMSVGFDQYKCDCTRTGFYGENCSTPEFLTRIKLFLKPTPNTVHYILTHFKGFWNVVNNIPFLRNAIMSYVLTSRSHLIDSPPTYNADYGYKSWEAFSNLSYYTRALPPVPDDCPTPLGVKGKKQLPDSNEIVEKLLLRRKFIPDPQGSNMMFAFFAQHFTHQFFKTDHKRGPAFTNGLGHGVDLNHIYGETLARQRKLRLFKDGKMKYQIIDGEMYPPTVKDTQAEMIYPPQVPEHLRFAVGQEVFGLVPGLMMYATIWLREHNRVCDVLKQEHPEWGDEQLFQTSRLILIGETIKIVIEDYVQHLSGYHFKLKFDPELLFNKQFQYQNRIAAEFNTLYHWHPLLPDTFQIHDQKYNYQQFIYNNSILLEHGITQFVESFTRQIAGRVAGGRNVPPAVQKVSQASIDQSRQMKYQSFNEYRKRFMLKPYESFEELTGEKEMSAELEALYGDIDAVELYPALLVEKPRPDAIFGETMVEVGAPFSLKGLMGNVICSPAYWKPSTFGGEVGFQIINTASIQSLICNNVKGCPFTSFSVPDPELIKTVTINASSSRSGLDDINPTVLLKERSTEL

Rattus norvegicus [11] = experiment: AUC(0-t) for parent compound after prodrug dosing in Wistar rat at 1 mg/kg, po; type: ADME, organism-based, Plasma; set-up: dose 1 mg/kg, route oral; conditions: in vivo; procedure, shortened: as §2
Rattus norvegicus [12] = experiment: Cmax for parent compound after prodrug dosing in Wistar rat at 1 mg/kg, po; type: ADME, organism-based; set-up: dose 1 mg/kg, route oral; conditions: in vivo; procedure, shortened: as §2
[13] = target: T2, Prostaglandin G/H synthase 2 (Homo sapiens, UniProt P35354); experiment: Inhibition of COX2 in human whole blood; type: tissue-based
T2 sequence (P35354 whole entry): T1 sequence (whole entry)

Rattus norvegicus [14] = experiment: Tmax for parent compound after prodrug dosing in Wistar rat at 1 mg/kg, po; type: ADME, organism-based; set-up: dose 1 mg/kg, route oral; conditions: in vivo; procedure, shortened: as §2
Rattus norvegicus [15] = experiment: Inhibition of yeast-induced pyresis in Wistar rat at 1 mg/kg, po; type: functional; procedure, shortened: as §3
Rattus norvegicus [16] = experiment: Inhibition of adjuvant-induced arthritis in Wistar rat at 0.3 mg/kg, po; type: functional; procedure, shortened: as §1

Compound: Cc1ccc(-c2ncc(Cl)cc2-c2ccc(S(C)(=O)=O)cc2)cn1 [ETORICOXIB]
- solubility [1]: > 1000 µg/mL
- inhibition in vivo at 1 mg/kg (Rattus norvegicus [2]): 60%
- Tmax [3]: 18 min
- solubility [4]: 104 µg/mL (≈ 290 µM)
- AUC(0-t) [5]: 1660 ng·h/mL
- inhibition in vivo at 3 mg/kg (Rattus norvegicus [6]): 81%
- Cmax [7]: 427 ng/mL
- Stability (Liver microsomes [8]): 4%
- Stability (Liver microsomes [9]): 6%

Compound: Cc1ccc(-c2ncc(Cl)cc2-c2ccc([S@@+](C)[O-])cc2)cn1
- inhibition [10]: 24.4%
- Stability (Liver microsomes [8]): 5%
- Stability (Liver microsomes [9]): 26%

Compound: CS(=O)(=O)c1ccc(C2=C(c3ccccc3)C(=O)OC2)cc1 [ROFECOXIB]
- solubility [1]: 16 µg/mL (≈ 50.9 µM)
- inhibition in vivo at 1 mg/kg (Rattus norvegicus [15]): 48%
- Tmax [3]: 24 min
- solubility [4]: 15 µg/mL (≈ 47.7 µM)
- AUC(0-t) [5]: 531 ng·h/mL
- Cmax [7]: 237 ng/mL
- inhibition in vivo at 0.3 mg/kg (Rattus norvegicus [16]): 41%
- Stability (Liver microsomes [9]): 38%

Compound: C[S+]([O-])c1ccc(C2=C(c3ccccc3)C(=O)OC2)cc1 (stereo not drawn)
- solubility [1]: 717 µg/mL (≈ 2400 µM)
- AUC (Rattus norvegicus [11]): 979 ng·h/mL
- inhibition in vivo at 1 mg/kg (Rattus norvegicus [15]): 56%
- Tmax [3]: 18 min
- solubility [4]: 537 µg/mL (≈ 1800 µM)
- AUC(0-t) [5]: 318 ng·h/mL
- Cmax (Rattus norvegicus [12]): 468 ng/mL
- Cmax [7]: 334 ng/mL
- IC50 [13]: 4.93 µM
- inhibition in vivo at 0.3 mg/kg (Rattus norvegicus [16]): 72%
- Stability (Liver microsomes [8]): 5%
- Stability (Liver microsomes [9]): 35%
- Tmax (Rattus norvegicus [14]): 24 min

The next lines start with results.

- solubility [1]: > 1000 µg/mL
- AUC (Rattus norvegicus [11]): 803 ng·h/mL
- Tmax [3]: 36 min
- solubility [4]: > 1000 µg/mL
- AUC(0-t) [5]: 578 ng·h/mL
- Cmax (Rattus norvegicus [12]): 254 ng/mL
- Cmax [7]: 133 ng/mL
- IC50 [13]: 3.7 µM
- Stability (Liver microsomes [8]): 6%
- Stability (Liver microsomes [9]): 21%
- Tmax (Rattus norvegicus [14]): 18 min
Compound: Cc1ccc(-c2ncc(Cl)cc2-c2ccc([S+](C)[O-])cc2)cn1 (stereo not drawn)
- inhibition in vivo at 1 mg/kg (Rattus norvegicus [2]): 67%
- inhibition in vivo at 3 mg/kg (Rattus norvegicus [6]): 49%

- IC50 [13]: 3.5 µM
- Stability (Liver microsomes [8]): 2%
- Stability (Liver microsomes [9]): 17%
Compound: Cc1ccc(-c2ncc(Cl)cc2-c2ccc([S@+](C)[O-])cc2)cn1

- Stability (Liver microsomes [8]): 1%
- Stability (Liver microsomes [9]): 49%
Compound: C[S@@+]([O-])c1ccc(C2=C(c3ccccc3)C(=O)OC2)cc1

- Stability (Liver microsomes [8]): 4%
- Stability (Liver microsomes [9]): 40%
Compound: C[S@+]([O-])c1ccc(C2=C(c3ccccc3)C(=O)OC2)cc1
